The results in this text go back to PubChem BioAssay.

Assay [1] can be described thus: inhibitors of TNFa-induced NFkB p65 translocation, primary screen, imaging, HUVEC, MLSMR starter and 10KST1 sets (AID 438;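 active = inhibition above 20% together with a positive visual image hit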;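 note: compound added about 3h40 before a 20 min TNFalpha stimulation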;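 for inhibition: signal is the nuclear over cytoplasmic p65 intensity ratio per well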). The note with it: HUVEC TNFa-induced p65 nuclear translocation; cell count: measured here: nuclei count (cytotoxicity indicator), at 2.08 µM; inhibition: at 2 µM, stronger effect = higher value, 0% TNFa-plus-vehicle, 100% no-TNFa wells.
A short description of assay [2]: inhibitors of E-selectin induction by TNFa, primary screen, imaging, HUVEC, immunofluorescence, MLSMR starter and 10KST1 sets (AID 487).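 For inhibition: signal is fraction of cell area covered by stained E-selectin grains.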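 For nuclei count: 100% = median nuclei count of all wells on the same plate.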 The settings on record: HUVEC TNFalpha-induced E-selectin immunofluorescence imaging, at 2 µM; inhibition: stronger effect = higher value; nuclei count: measured here: cell number, toxicity.
Assay [3] can be described thus: DUSP6 inhibitors restoring Erk phosphorylation by chemical complementation, primary imaging in DUSP6-transfected HeLa (AID 609;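 active = compounds giving at least 50% inhibition in the cell-based MKP-3 phosphatase rescue imaging test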;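 for inhibition: phospho-Erk level distribution per well compared with pooled transfected vehicle control wells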). The note with it: HeLa MKP-3 transfected, phospho-Erk imaging KS statistic, at 10 µM, cells stimulated with TPA for 15 min.
Assay [4] concerns the target Dual specificity protein phosphatase 6 (Homo sapiens) (UniProt Q16828). The assay is described as above. The note with it: HeLa MKP-3 transfected, phospho-Erk imaging KS statistic; at 10 µM; stronger effect = higher value; cells stimulated with TPA for 15 min.
The target in assay [5] is Voltage-gated potassium channel subunit beta-2 (Rattus norvegicus) (UniProt P62483). The assay can be described thus: KvBeta enzyme negative modulators, primary screen, biochemical, NADPH fluorescence (AID 622;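 active = fluorescence slope higher than the sample average by over 3 SD, cut at about -0.22 in these data, passing the limit was not always enough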;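 note: slope of raw intensity against log time taken from 70 to 1610 s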). The settings on record: recombinant KvBeta, 4-cyanobenzaldehyde reduction, at 10 µM, stronger effect = higher value.
The target is the same in assay [6]. The experiment in a line: KvBeta positive modulators, primary screen, biochemical, NADPH fluorescence (AID 623;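 active = NADPH fluorescence slope more negative than the mean of all samples by about 3 SD, 99.7% confidence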;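 note: fluorescence intensity change per second fitted from 20 to 320 s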). The note with it: Recombinant KvBeta, NADPH fluorescence decrease slope, 10 min; at 10 µM; stronger effect = lower value.
For assay [7], the target named is Alpha-2C adrenergic receptor (Homo sapiens) (UniProt P18825). The experiment in a line: modulators of alpha2C/GIRK thallium flux, primary screen, cell-based, HEK293 alpha2C/GIRK1/2 (AID 624;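 active = fluorescence slope after compound addition differing from the mean of all screened samples at 99.7% confidence, in either direction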;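 note: slope of fluorescence ratio to pre-addition baseline per second over 15 to 24 s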). The settings on record: thallium flux BTC fluorescence, at 10 µM, actives lie on both sides.
Assay [8] in a line: inhibitors of larval lipid processing in zebrafish, primary screen, whole organism, PED6 fluorescence, gall bladder and intestine (AID 686;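 active = a full or partial loss of lipid-probe fluorescence in the fish gall bladder, intestine or both, judged by eye; inactive = no fluorescence loss, or compound toxic to the fish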;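 note: larvae 5 to 7 days old with five fish per well; signal comes from phospholipase A2 cleavage of quenched PED6 carried via bile; overnight exposure to compound and PED6 before scoring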). The note with it: Zebrafish larvae PED6 lipid processing, fluorescence scoring; screened at 20 µM (by protocol). Summed up: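 Also added: quenched phospholipase substrate PED6, 100 nM final, ingested by larvae; System: zebrafish larvae, 5-7 d; Quantity: 5 larvae per well; Compound: 20 µM single dose; Schedule: overnight compound and PED6 incubation; Read-out: visual per-well fluorescence inhibition score; Measured by: By-eye fluorescence microscopy; Medium: E3.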

Assay [9] is described as follows: inhibitors of Chlamydomonas gravitaxis, primary screen, whole organism, Chlamydomonas reinhardtii, WT vs cilia-less mutant, absorbance, 96-well (AID 463189;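 active = inhibition at or above 50% relative to wild type and mutant plate controls; inactive = inhibition below 50%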;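 note: 0% = wild type cc124 cells in DMSO and 100% = ciliumless bld1 mutant cells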). The settings on record: OD600 absorbance, 2 days, at 10 µM, stronger effect = higher value.
The mark [10] stands for this setting: measured here: cell density z-score.
Setting [11] is: measured here: nuclear c-Myc green intensity z-score.
The mark [12] stands for this setting: measured here: nuclear pErk red intensity z-score, stronger effect = higher value.

Active and inactive are the calls of the source.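 Rule for the calls, unless noted: active = visually confirmed hit in the image check and inhibition above 20%; inconclusive = visually confirmed hit but inhibition not above 20%; inactive = no visual hit in the image check.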

Chain of Alpha-2C adrenergic receptor (Homo sapiens) (P18825 whole entry, looked up): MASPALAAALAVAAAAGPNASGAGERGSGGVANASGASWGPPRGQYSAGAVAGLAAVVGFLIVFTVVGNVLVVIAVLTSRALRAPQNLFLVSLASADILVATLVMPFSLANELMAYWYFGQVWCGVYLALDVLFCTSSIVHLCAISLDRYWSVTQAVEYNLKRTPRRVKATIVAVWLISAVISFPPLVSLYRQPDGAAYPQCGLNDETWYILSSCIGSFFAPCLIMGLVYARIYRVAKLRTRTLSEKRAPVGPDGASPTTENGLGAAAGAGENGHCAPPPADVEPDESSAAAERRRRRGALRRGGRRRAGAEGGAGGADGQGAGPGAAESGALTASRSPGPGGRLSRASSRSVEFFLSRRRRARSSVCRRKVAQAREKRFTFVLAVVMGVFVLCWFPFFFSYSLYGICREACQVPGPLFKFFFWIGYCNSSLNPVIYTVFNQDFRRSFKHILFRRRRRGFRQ
Chain of Dual specificity protein phosphatase 6 (Homo sapiens) (Q16828 whole entry, looked up): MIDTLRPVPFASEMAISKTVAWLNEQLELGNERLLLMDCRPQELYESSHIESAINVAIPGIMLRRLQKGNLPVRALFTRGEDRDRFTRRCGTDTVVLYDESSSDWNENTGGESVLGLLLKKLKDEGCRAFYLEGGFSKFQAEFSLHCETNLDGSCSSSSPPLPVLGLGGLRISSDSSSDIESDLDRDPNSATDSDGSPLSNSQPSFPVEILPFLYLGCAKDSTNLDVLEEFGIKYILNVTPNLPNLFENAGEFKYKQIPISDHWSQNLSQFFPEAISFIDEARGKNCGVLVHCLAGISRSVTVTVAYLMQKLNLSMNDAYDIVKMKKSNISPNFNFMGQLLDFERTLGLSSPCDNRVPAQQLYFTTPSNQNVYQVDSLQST
Chain of Voltage-gated potassium channel subunit beta-2 (Rattus norvegicus) (P62483 whole entry, looked up): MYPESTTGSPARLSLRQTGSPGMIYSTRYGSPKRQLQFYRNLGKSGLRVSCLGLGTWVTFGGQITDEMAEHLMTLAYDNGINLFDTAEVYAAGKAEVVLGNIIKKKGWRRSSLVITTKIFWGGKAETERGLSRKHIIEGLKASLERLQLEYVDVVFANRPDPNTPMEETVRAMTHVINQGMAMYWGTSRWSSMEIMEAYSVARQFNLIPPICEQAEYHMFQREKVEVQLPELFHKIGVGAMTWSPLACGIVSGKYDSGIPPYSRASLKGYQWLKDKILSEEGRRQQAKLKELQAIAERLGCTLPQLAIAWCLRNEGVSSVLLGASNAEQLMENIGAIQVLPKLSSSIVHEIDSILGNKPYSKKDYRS

As usually defined, the inhibition is the relative decrease from the control value, in per cent. With `Cc1c(/C(O)=C2\C(=O)C(=O)N(CCN(C)C)C2c2cccnc2)cnn1-c1ccccc1` (stereo unspecified), the cell count in [1] was found to be 512. The inhibition is -1.7% (inactive) in assay [1], -140% (inactive) in assay [2], -8.76% (inactive) in assay [4] and -1.73% (inactive) in [9]. In addition, in assay [2], the nuclei count came to 139%. The z-score in assay [3] (setting [10]) is 1.11; in [3] (setting [11]) it was -1.54; in assay [3] (setting [12]), 0.165. Moreover, the fluorescence slope in [5] is -0.564 (inactive). In assay [6], the NADPH fluorescence slope is -7.1e-05 (inactive). The slope in assay [7] was 0.00465 (inactive). Further, the call in [8] was inactive.
Regarding `COc1ccc(OC)c2c1CCC2=O`, in assay [1], the cell count is 434. For the same compound, the inhibition was -0.5% (inactive) in [1], 3.9% (inactive) in assay [2], -1.12% (inactive) in [4] and 9.78% (inactive) in assay [9]. The same compound gave a nuclei count in [2] of 102%. The z-score was -0.357 in [3] (setting [10]), -1.08 in assay [3] (setting [11]) and -0.0279 in assay [3] (setting [12]). Further, in assay [5], the fluorescence slope was -0.0756 (inactive). The NADPH fluorescence slope in assay [6] was 8.5e-06 (inactive). For the same compound, the slope in assay [7] is 0.00599 (inactive). The call in assay [8] was inactive.
Consider `CC(C)C1Cc2c(sc3c2c(=O)n(Cc2ccccc2)c2nncn32)CO1` (stereo unspecified), for which the cell count in assay [1] came to 557. Further, the inhibition in assay [1] was -4.6% (inactive); in assay [2], -2.8% (inactive); in [4] it was 9.61% (inactive); in [9], 8.24% (inactive). In addition, in assay [2], the nuclei count turned out to be 115%. In addition, the values for the z-score in assay [3] (setting [10]), in assay [3] (setting [11]) and in [3] (setting [12]) were 1.56, 0.421 and -0.614, respectively. In addition, the fluorescence slope in assay [5] was -0.481 (inactive). For the same compound, the NADPH fluorescence slope in assay [6] is -0.000346 (inactive). For the same compound, in assay [7], the slope is 0.00509 (inactive). In addition, the result in [8] was inactive.
With `CCN(CC)c1ccc2cc(-c3nnc(-c4ccncc4)o3)c(=O)oc2c1`, the cell count in assay [1] was 490. Besides, the inhibition in assay [1] is -5.2% (inactive); in [2] it was -87.1% (inactive); in [4] it was 72.4% (inactive); in assay [9] it was 6.54% (inactive). Further, the nuclei count in assay [2] is 137%. The z-score in assay [3] (setting [10]) was -0.456; in assay [3] (setting [11]), 1.6; in assay [3] (setting [12]) it was 0.914. For the same compound, in assay [5], the fluorescence slope was -0.436 (inactive). For the same compound, the NADPH fluorescence slope in assay [6] was -0.000104 (inactive). Also, the slope in assay [7] is 0.00165 (inactive). The compound was classed as inactive in assay [8].
With `CCOc1cccc(-c2nnc3sc(-c4ccco4)nn23)c1`, the cell count in assay [1] was 668. Further, the inhibition was -1.9% (inactive) in [1], -152% (inactive) in assay [2], -13.3% (inactive) in assay [4] and 18.3% (inactive) in assay [9]. This compound also showed a nuclei count in assay [2] of 182%. Further, the values for the z-score in assay [3] (setting [10]), in assay [3] (setting [11]) and in [3] (setting [12]) were 0.882, 2.36 and -0.0575, respectively. Further, the fluorescence slope in assay [5] is -0.428 (inactive). The NADPH fluorescence slope in assay [6] was -0.000142 (inactive). Moreover, the slope in assay [7] was 0.00609 (inactive). The compound was called inactive in assay [8].
Regarding `Cc1nc(N2CCN(Cc3ccccc3)CC2)c(C#N)c2c1COC(C)(C)C2`, the cell count in assay [1] was found to be 686. Besides, the inhibition in assay [1] was -5.4% (inactive); in assay [2] it was -178% (inactive); in [4], 3.66% (inactive); in [9], -5.61% (inactive). The nuclei count in assay [2] came to 195%. Further, the z-score in assay [3] (setting [10]) was 0.66; in assay [3] (setting [11]), -1.21; in assay [3] (setting [12]) it was 0.193. Besides, in assay [5], the fluorescence slope is -0.487 (inactive). In assay [6], the NADPH fluorescence slope is -0.000123 (inactive). Moreover, the slope in assay [7] was 0.00373 (inactive). The call in assay [8] was inactive.
Turning to `Cc1nc(Nc2ncc3c(n2)CCCC3=O)nc2ccccc12`, in assay [1], the cell count is 372. Also, the inhibition is 3.8% (inactive) in assay [1], 26.2% (inactive) in [2], 9.42% (inactive) in assay [4] and 22.8% (inactive) in assay [9]. In assay [2], the nuclei count came out at 122%. The z-score in assay [3] (setting [10]) was 0.317; in assay [3] (setting [11]) it was -0.989; in [3] (setting [12]) it was 1.03. Further, the fluorescence slope in assay [5] is -0.403 (inactive). Moreover, the NADPH fluorescence slope in [6] was -0.000152 (inactive). Also, the slope in [7] was 0.00649 (inactive). The call in assay [8] was inactive.
